Experimental data from ChEMBL document CHEMBL3526106, “Cytochrome P450 regulation by α-tocopherol in Pxr-null and PXR-humanized mice” (Drug Metab Dispos, 2013).

Tests used:
Cyp2c29 [1] = assay: Induction of Cyp2c29 gene expression in male PXR null mouse liver at 50 mg/kg dosed through gavage daily for 4 days by qPCR method; settings: po, read-out: FC
Ugt1a9 = assay: Induction of Ugt1a9 gene expression in wild type mouse liver at 50 mg/kg dosed through gavage daily for 4 days by qPCR method; type: ADME, organism-based; design: dose 50 mg/kg; settings: po, read-out: FC
Ugt1a1 = assay: Induction of Ugt1a1 gene expression in wild type mouse liver at 50 mg/kg dosed through gavage daily for 4 days by qPCR method; type: ADME, organism-based; design: dose 50 mg/kg; settings: po, read-out: FC
Mus musculus [2] = assay: Reduction in Ugt1a6a gene expression in PXR-humanized mouse liver at 10 mg/kg dosed through gavage daily for 4 days by qPCR method; settings: in vivo, po, 96 h
[3] = molecular target: T1, PXR (Nuclear receptor subfamily 1 group I member 2) (Mus musculus, UniProt O54915); assay: Activation of mouse PXR expressed in human HepG2 cells at 10 uM after 24 hrs by firefly luciferase DR3 reporter gene assay; type: ADME, cell-based; settings: human HepG2 cells expressing mouse PXR, read-out: FC
T1 sequence (O54915 whole entry): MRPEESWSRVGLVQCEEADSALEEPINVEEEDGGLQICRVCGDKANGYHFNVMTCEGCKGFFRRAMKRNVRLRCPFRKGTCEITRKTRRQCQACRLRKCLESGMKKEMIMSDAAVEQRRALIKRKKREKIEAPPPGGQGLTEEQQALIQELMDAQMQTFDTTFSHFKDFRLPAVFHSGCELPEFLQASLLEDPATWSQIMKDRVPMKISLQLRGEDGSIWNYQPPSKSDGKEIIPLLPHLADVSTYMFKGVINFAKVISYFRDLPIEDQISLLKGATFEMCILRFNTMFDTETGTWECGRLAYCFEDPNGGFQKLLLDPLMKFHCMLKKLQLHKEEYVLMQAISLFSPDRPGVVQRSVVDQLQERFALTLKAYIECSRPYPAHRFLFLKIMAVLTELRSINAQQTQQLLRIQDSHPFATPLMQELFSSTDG
Method in brief: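 HepG2 cells grown in DMEM + 10% FBS were transfected with 10 ng mouse PXR, 100 ng DR3 firefly luciferase reporter and 2 ng Renilla pRL-SV40. Compound in DMSO was added 24 h after transfection and left for 24 h. Dual luciferase was then read, firefly normalized to Renilla per well, and expressed as fold over DMSO control.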

Cyp2c55 = assay: Induction of Cyp2c55 gene expression in wild type mouse liver at 50 mg/kg dosed through gavage daily for 4 days by qPCR method; type: ADME, organism-based; design: dose 50 mg/kg; settings: po, read-out: FC
Cyp2c29 [4] = assay: Induction of Cyp2c29 gene expression in wild type mouse liver at 50 mg/kg dosed through gavage daily for 4 days by qPCR method; type: ADME, organism-based; design: dose 50 mg/kg; settings: po, read-out: FC
Mus musculus [5] = assay: Reduction in Ugt1a6b gene expression in PXR-humanized mouse liver at 10 mg/kg dosed through gavage daily for 4 days by qPCR method; settings: in vivo, po, 96 h
Ugt2b5 = assay: Induction of Ugt2b5 gene expression in wild type mouse liver at 50 mg/kg dosed through gavage daily for 4 days by qPCR method; type: ADME, organism-based; design: dose 50 mg/kg; settings: po, read-out: FC
Mus musculus [6] = assay: Reduction in Ugt1a6b gene expression in wild type mouse liver at 50 mg/kg dosed through gavage daily for 4 days by qPCR method; type: ADME, organism-based; design: dose 50 mg/kg; settings: in vivo, po, 96 h
Ugt1a10 [7] = assay: Induction of Ugt1a10 gene expression in wild type mouse liver at 50 mg/kg dosed through gavage daily for 4 days by qPCR method; type: ADME, organism-based; design: dose 50 mg/kg; settings: po, read-out: FC
Cyp3a11 = assay: Induction of Cyp3a11 gene expression in wild type mouse liver at 50 mg/kg dosed through gavage daily for 4 days by qPCR method; type: ADME, organism-based; design: dose 50 mg/kg; settings: po, read-out: FC
Ugt2b34 = assay: Induction of Ugt2b34 gene expression in wild type mouse liver at 50 mg/kg dosed through gavage daily for 4 days by qPCR method; type: ADME, organism-based; design: dose 50 mg/kg; settings: po, read-out: FC
Cyp2b10 = assay: Induction of Cyp2b10 gene expression in wild type mouse liver at 50 mg/kg dosed through gavage daily for 4 days by qPCR method; type: ADME, organism-based; design: dose 50 mg/kg; settings: po, read-out: FC
Ugt1a10 [8] = assay: Induction of Ugt1a10 gene expression in PXR null mouse liver at 50 mg/kg dosed through gavage daily for 4 days by qPCR method; type: ADME, organism-based; design: dose 50 mg/kg; settings: po, read-out: FC
Mus musculus [9] = assay: Drug level in male PXR null mouse treated with 500 mg/kg for 7 to 14 days dosed through vitamin E-deficient base diet by UPLC-ESI-QTOFMS method based metabolomics analysis; type: ADME, organism-based; design: dose 500 mg/kg; settings: in vivo, po
Mus musculus [10] = assay: Drug level in male PXR-humanized mouse treated with 500 mg/kg for 7 to 14 days dosed through vitamin E-deficient base diet by UPLC-ESI-QTOFMS method based metabolomics analysis; type: ADME, organism-based; design: dose 500 mg/kg; settings: in vivo, po
Mus musculus [11] = assay: Drug level in male wild type mouse treated with 500 mg/kg for 7 to 14 days dosed through vitamin E-deficient base diet by UPLC-ESI-QTOFMS method based metabolomics analysis; type: ADME, organism-based; design: dose 500 mg/kg; settings: in vivo, po

Structure (SMILES)	fold induction at 96 h (Cyp2c29 [1])	fold induction at 96 h (Ugt1a9)	fold induction at 96 h (Ugt1a1)	fold change (FC) (Mus musculus [2])	fold induction at 24 h, 10 µM [3]	fold induction at 96 h (Cyp2c55)	fold induction at 96 h (Cyp2c29 [4])	fold change (FC) (Mus musculus [5])	fold induction at 96 h (Ugt2b5)	fold change (FC) (Mus musculus [6])	fold induction at 96 h (Ugt1a10 [7])	fold induction at 96 h (Cyp3a11)	fold induction at 96 h (Ugt2b34)	fold induction at 96 h (Cyp2b10)	fold induction at 96 h (Ugt1a10 [8])	Drug metabolism (Mus musculus [9])	Drug metabolism (Mus musculus [10])	Drug metabolism (Mus musculus [11])
CC(=O)[C@H]1[C@H](C#N)C[C@H]2[C@@H]3CC=C4C[C@@H](O)CC[C@]4(C)[C@H]3CC[C@@]21C [PREGNENOLONE CARBONITRILE]	1.6	9.4	3.1	2	9.5	303	9.2	1.8	1.4	1.3	2.8	20.9	3.2	160	1.8			
CN1CC(=O)NC1=N [CREATININE]																metabolite_detected	metabolite_detected	metabolite_detected
